Laboratory results from publication PMC9683076 (Pharmacology Research & Perspectives, 2022).
Where two headings read alike, the source gives them in different places.

Experiments:
[1] = type: in vivo, human (healthy adult subjects)
Summary of the method: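 Single-centre, open-label, two-period study in healthy adults. Everolimus 0.75 mg given as a single dose alone on Period 1 Day 1. Blood concentrations gave Cmax, AUCinf, Tmax (median), C12 and t1/2. Natural-log parameters were compared by repeated-measures analysis.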

[2] = cited from earlier work
[3] = type: in vivo, human (healthy adult subjects); remark: listed apart in the source
[4] = 2 mg single-dose sirolimus with ketoconazole 200 mg BID at steady state; cited from earlier work
P-gp = settings: cited from earlier work
[5] = digoxin with the 3D regimen; cited from earlier work
[6] = cited from earlier work; remark: listed apart in the source
[7] = everolimus co-administered with the 3D regimen vs alone
[8] = sirolimus 2 mg single dose alone, Period 1 Day 1, N = 11, blood, geometric mean (geometric %CV)
[9] = sirolimus co-administered with the 3D regimen vs alone

## CO[C@H]1C[C@@H]2CC[C@@H](C)[C@@](O)(O2)C(=O)C(=O)N2CCCC[C@H]2C(=O)O[C@H]([C@H](C)C[C@@H]2CC[C@@H](OCCO)[C@H](OC)C2)CC(=O)[C@H](C)/C=C(\C)[C@@H](O)[C@@H](OC)C(=O)[C@H](C)C[C@H](C)/C=C/C=C/C=C/1C [Everolimus, everolimus]
[1]; [7]
  increase in AUCinf: 27 fold
  increase in Cmax: 4.7 fold
  increase in t 1/2: 2.8 fold
[1]; everolimus in the presence of the 3D regimen vs alone
  delay in Tmax: 1 h
[1]; human, blood, 0.75 mg
  AUC(0-inf): 41.9 ng·h/mL
  Cmax: 3.33 ng/mL
  concentration at 12 h: 0.513 ng/mL
[1]; human, blood, 0.75 mg, t 1/2, everolimus 0.75 mg single dose alone, Period 1 Day 1, N = 12, blood, harmonic mean (pseudo-standard deviation)
  half-life: 42 h
[2]; everolimus
  half-life: ~30 h

## CO[C@H]1C[C@@H]2CC[C@@H](C)[C@@](O)(O2)C(=O)C(=O)N2CCCC[C@H]2C(=O)O[C@H]([C@H](C)C[C@@H]2CC[C@@H](O)[C@H](OC)C2)CC(=O)[C@H](C)/C=C(\C)[C@@H](O)[C@@H](OC)C(=O)[C@H](C)C[C@H](C)/C=C/C=C/C=C/1C [Sirolimus, sirolimus]
[3]; human, blood, 2 mg, t 1/2, sirolimus 2 mg single dose alone, Period 1 Day 1, N = 11, blood, harmonic mean (pseudo-standard deviation)
  half-life: 96 h
[3]; human, blood, oral, 2 mg
  AUC(0-inf): 178 ng·h/mL
[3]; [8]
  C24: 1.14 (29) ng/m
  Cmax: 6.66 (33) ng/ml
[3]; sirolimus 2 mg single dose alone, Period 1 Day 1, N = 11, blood, harmonic mean (pseudo-standard deviation)
  t 1/2: 96.3 (15) h
[3]; sirolimus 2 mg single dose alone, Period 1 Day 1, N = 11, blood, median (range)
  Tmax: 2.5 (1.5–4.0) h
[3]; [9]
  increase in dose-normalized AUCinf: 38 fold
  increase in dose-normalized Cmax: 6.4 fold
  increase in t 1/2: 2.6 fold
[3]; sirolimus in the presence of the 3D regimen vs alone
  delay in Tmax: 3.5 h
[2]; sirolimus
  half-life: approximately 62 h
[4]
  increase in Cmax: 4.3 fold

## COc1c(-c2ccc3cc(NS(C)(=O)=O)ccc3c2)cc(-n2ccc(=O)[nH]c2=O)cc1C(C)(C)C [dasabuvir]
P-gp
  P-gp inhibition (in vitro data): potential inhibitors of P‐gp

## C[C@H]1O[C@@H](O[C@H]2[C@@H](O)C[C@H](O[C@H]3[C@@H](O)C[C@H](O[C@H]4CC[C@@]5(C)[C@H](CC[C@@H]6[C@@H]5C[C@@H](O)[C@]5(C)[C@@H](C7=CC(=O)OC7)CC[C@]65O)C4)O[C@@H]3C)O[C@@H]2C)C[C@H](O)[C@@H]1O [digoxin]
[5]
  increase in AUC: ≤ 16%
  increase in Cmax: ≤ 16%

## Cc1ncc2n1-c1ccc(Cl)cc1C(c1ccccc1F)=NC2 [midazolam]
[6]; midazolam co-administered with boceprevir
  increase in AUC: 5.3 fold
[6]; midazolam co-administered with tipranavir/ritonavir
  increase in AUC: 26.9 fold

## Cc1cnc(C(=O)N[C@H]2CCCCC/C=C\[C@@H]3C[C@@]3(C(=O)NS(=O)(=O)C3CC3)NC(=O)[C@@H]3C[C@@H](Oc4nc5ccccc5c5ccccc45)CN3C2=O)cn1 [paritaprevir]
P-gp
  P-gp inhibition (in vitro data): potential inhibitors of P‐gp

## CC(C)c1nc(CN(C)C(=O)N[C@H](C(=O)N[C@@H](Cc2ccccc2)C[C@H](O)[C@H](Cc2ccccc2)NC(=O)OCc2cncs2)C(C)C)cs1 [ritonavir]
P-gp
  P-gp inhibition (in vitro data): potential inhibitors of P‐gp
